ATG4B inh: ATG4B (human) cysteine protease inhibition | ATG4B cleavage of LC3-PLA2, NBD-HPC fluorescence, 1 h | inhibition, % at 8.33 µM | hit rate 0.51% among 340,000; in the data active = inhibition above about 40%
Target sequence (Q9Y4P1 whole entry, looked up): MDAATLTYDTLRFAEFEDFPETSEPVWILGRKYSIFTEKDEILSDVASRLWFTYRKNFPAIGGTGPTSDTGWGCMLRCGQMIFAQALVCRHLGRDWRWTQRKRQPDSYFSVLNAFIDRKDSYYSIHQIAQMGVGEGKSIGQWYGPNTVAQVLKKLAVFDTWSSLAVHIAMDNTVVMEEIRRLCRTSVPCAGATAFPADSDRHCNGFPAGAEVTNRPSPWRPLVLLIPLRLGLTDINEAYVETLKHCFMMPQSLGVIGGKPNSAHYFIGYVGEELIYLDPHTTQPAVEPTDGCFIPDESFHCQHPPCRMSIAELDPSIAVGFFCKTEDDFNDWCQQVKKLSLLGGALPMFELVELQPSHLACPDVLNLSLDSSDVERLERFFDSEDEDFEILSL
UCH37 DUB inh: inhibitors of human deubiquitinating enzyme UCH37 | Q9Y5K5 | purified proteasome/UCH37, Ub-AMC cleavage fluorescence | inhibition, % (concentration not given with the values) | hit rate 0.33% among 330,000;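 active = mean inhibition over replicate wells above about 20%, limit read from the data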;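 also: 0% = compound-free wells with enzyme and 100% = wells lacking proteasome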
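Material: Human UCH37 enzyme supplied as purified proteasome complex | Schedule: 30 min compound-proteasome preincubation then 25 min substrate reaction, room temperature | Detection: AMC fluorescence from Ub-AMC cleavage, excitation 355 nm, emission 460 nm | Benchmarks: Wells without proteasome as full block, compound-free enzyme plus substrate as uninhibited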
SENP1 FRET inh: inhibitors of human SENP1 SUMO protease catalytic domain; AID 624204; recombinant SENP1 catalytic domain, CyPet-SUMO1-YPet FRET cleavage; hit rate 0.21% among 360,000; inhibition, % at 10 µM; Q9P0U3;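 active = inhibition at least 30% at 10 µM, raw YFP signal under a set limit, fluorescence ratio 0.5 to 1.5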;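 also: 0% = enzyme with DMSO and 100% = no enzyme wells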
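System: Recombinant human SENP1 catalytic domain, His6-tagged | Incubation: Enzyme reaction for 50 min at room temperature, dark | Medium: Tris pH 8 with BME, BSA, NP40 and catalase | Also added: 25 nM SUMO1 FRET substrate | Compound: 10 µM single point, 0.5% DMSO | Measured by: FRET fluorescence in CFP and YFP emission channels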
NR3A LBD binder: modulators (binders) of human NR3A ligand-binding domain | NR3A LBD differential scanning fluorimetry, Tm shift; 0% = protein alone, 100% = glycine-bound protein | Tm shift relative to glycine control, % at 25 µM | hit rate 2.5% among 340,000 | AID 1259313;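 active = melting temperature shift of at least 10% of the positive control shift, at one fixed dose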
NadD block: inhibitors of Staphylococcus aureus NadD; purified NadD enzyme, colorimetric absorbance read-out; inhibition, % at 20 µM; hit rate 0.78% among 360,000; AID 602399; in the data active = inhibition above about 26%
* = called active by the depositor; · = not tested or not shown; ! = not active in a repeat. Compounds with a hit are over-represented: about 3.6% of the library has one in this group of screens.

SMILES	ATG4B inh	UCH37 DUB inh	SENP1 FRET inh	NR3A LBD binder	NadD block
Cc1ccc(-n2c(Cc3cccs3)nnc2SCC(=O)Nc2ccc(S(N)(=O)=O)cc2)cc1	-17.3	0.3	0.2	-1.2	-1.8
CCNC(=O)NC(=O)COC(=O)c1cccc(NS(=O)(=O)/C=C/c2ccccc2)c1	-11.0	0.5	-0.5	-5.6	-1.4
Cn1cc(/C=N/NC(=O)c2cc3cc(Br)ccc3o2)c2ccccc21	-8.6	·	-34.5	21.8*	19.5
CC(=NNC(=O)c1nnn(-c2nonc2N)c1C(C)C)c1ccncc1	·	0.9	·	·	·
Cc1ccc(-c2cc(C(=O)Nc3ccc(S(=O)(=O)Nc4ncccn4)cc3)[nH]n2)c(O)c1C	3.2	3.9	0.8	10.2*	17.9
CCCCC(CC)Cn1c(O)c(/C=C2\C=NN=C2c2ccccc2)sc1=S (stereo not drawn)	3.0	4.9	-9.4	21.3*	-8.8
O=[N+]([O-])c1ccc(O)c(N=Cc2sc3ccccc3c2O)c1	-3.5	6.0	-48.0	15.9*	7.6
CC(=O)N1N=C(c2ccc3ccccc3c2)OC1(C)C	3.5	-112.4	2.3	-0.6	-5.3
CSc1nc2ccccc2n1CC(=O)Nc1ccccc1	-1.4	-1.5	2.1	0.9	-0.8
CCCSc1nsc(NC(=O)C(c2ccccc2)c2ccccc2)n1	-9.1	-2.3	-0.5	17.9*	-1.7
Cc1nc2c(o1)CCc1ccccc1C2N1CCN(C)CC1 (stereo not drawn)	1.4	1.5	-0.5	13.0*!	-5.1
COc1ccc(NC(=O)CN(C)C(=O)c2cn(-c3ccccc3)nc2-c2cccs2)cc1	-11.8	-2.2	1.0	2.1	-4.8
Clc1cccc(NCc2cn3cccnc3n2)c1	8.6	1.3	-0.8	10.9*	-1.6
Cc1ccc(S(=O)(=O)Oc2ccccc2C=NNC(=O)c2nn(C)cc2[N+](=O)[O-])cc1	·	0.4	·	·	·
C(=Nn1cnc2ccccc21)c1cccnc1	·	8.6	·	·	·
CC(C)=CCc1cc([C@@H]2COc3c(ccc4c3C=CC(C)(C)O4)C2)c(O)cc1O	-8.8	1.7	-4.3	26.6*	4.6
Cc1cn2c(N)c(/C=C3\C=Nc4ccccc43)c(=O)nc2s1	-11.7	1.4	-65.5	15.8*	1.4
Cc1c(Cl)cccc1Nc1nc(N)nc(CSc2nc3ccccc3s2)n1	5.5	2.1	-2.3	11.3*	6.7
O=C(O)c1ccc(/C=N/Nc2nnnn2-c2ccccc2)cc1	7.2	·	2.5	10.2*	-6.1
CCN=C1S/C(=C\c2ccc(O)c(OCC)c2)C(=O)N1CC	0.0	1.3	-33.9	-0.9	-5.9
NS(=O)(=O)c1ccc(NC(=O)/C=C/c2cccc(Cl)c2)cc1	-27.1	2.2	2.6	28.1*	-5.9
COc1cc(/C=C2\SC(=S)N(NS(=O)(=O)c3ccccc3)C2=O)ccc1O	5.5	14.4	75.5*	-3.4	-2.0
O=C(NC1CCCCC1)c1sc(=S)n2c1[nH]c(=O)c1ccccc12	37.4	4.4	0.2	0.5	4.4
Nc1ccc(C(=O)N/N=C/c2cn(Cc3cccc(F)c3)c3ccccc23)cc1	21.0	·	-3.9	18.1*	8.6
O=C1/C(=C\c2ccccn2)SC(=S)N1c1ccc(S(=O)(=O)Nc2nccs2)cc1	-5.7	·	-11.0	0.5	44.0*
SMILES	ATG4B inh	UCH37 DUB inh	SENP1 FRET inh	NR3A LBD binder	NadD block
CC(=O)Nc1cccc(-c2csc(Nc3ccccn3)n2)c1	-20.0	2.3	3.4	8.5	-5.0
CCCCCCC(=O)NN=C1CCCc2ccccc21	·	1.3	·	·	·
COc1ccc([N+](=O)[O-])cc1/C=N/Nc1nc(N2CCCCC2)nc(N2CCCCC2)n1	-1.7	·	0.7	28.7*	8.7
Cc1ccc(S(=O)(=O)N(CC(=O)N=Nc2c(O)[nH]c3ccccc23)c2ccc(C)c(C)c2)cc1	-1.3	4.7	2.4	-2.9	32.3*
CN(c1cccc(NC(=O)CN(c2ccc(F)cc2)S(C)(=O)=O)c1)S(C)(=O)=O	11.2	2.3	3.9	-2.0	-0.2
O=C1CS(=O)(=O)N(Cc2cccc(F)c2)c2ccc(Br)cc21	6.6	3.4	5.5	-11.8	-4.8
O=C(Nc1nc(-c2ccccc2)cs1)c1ccc(=O)[nH]c1	-10.3	3.0	-6.8	-2.2	-3.3
CCCC(C(=O)O)N1C(=O)/C(=C2\C(=O)N(C)c3ccccc32)SC1=S (stereo not drawn)	-4.4	1.8	0.0	26.8*	3.5
CC1(C)Nc2ccccc2N(CC(=O)N2CCCCC2)C1=O	1.6	0.5	0.8	-4.7	-0.4
